Assay outcomes as filed in PubChem.
TRPC4 agonist – opens the mouse TRPC4 cation channel | HEK293 TRPC4beta/mu-opioid, Fluo4 calcium fluorescence; hits give high values | 0.49% of 310,000 active | B-score at 10 µM;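 active means B-score above 5 SD of library B-scores, and initial fluorescence ratio not above library mean plus 5 SD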;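 further: positive B-score marks a calcium rise read as TRPC4 activation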
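Technique: kinetic Fluo4 calcium fluorescence; Test system: TRPC4beta and mu-opioid receptor HEK293 stable cells; Measure: B-scored integrated calcium fluorescence ratio; Benchmarks: low control buffer alone, high control maximal DAMGO; Schedule: 45 min room-temperature Fluo4 loading, 110 s read.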
TRPC6 inhibitor – blocks the mouse TRPC6 cation channel | Q61143 | 1.1% of 310,000 active | AID 2553 | HEK293-TRPC6, membrane potential dye, ACh-evoked depolarization; hits give low values | B-score at 10 µM;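 active means B-score under library mean minus 3 SD, initial fluorescence not abnormally high, positive integrated signal ratio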;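 further: B-score derived from integrated fluorescence ratio over the kinetic read; more negative B-score means stronger inhibition of depolarization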
TRPC6 activator – activators of mouse TRPC6 channel; AID 2550; 0.13% of 310,000 active; Q61143; B-score at 10 µM; HEK293-TRPC6 membrane potential dye fluorescence; hits give high values;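 active means B-score of the integrated fluorescence ratio above library mean plus 3 SD, and starting fluorescence ratio within library mean plus 5 SD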;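 further: higher score means more depolarization so channel activation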
TRPC4 inh – TRPC4 (mouse) channel inhibition; Q9QUQ5; HEK293 TRPC4beta/mu-opioid, DAMGO-evoked Fluo4 calcium flux; hits give low values; B-score at 10 µM; 0.39% of 300,000 active; AID 2247;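 active means B-score over 3 SD under the library average, no early fluorescence shift, positive overall ratio signal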
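Assay system: HEK293 cells with stable TRPC4beta plus mu-opioid receptor expression. Dosing: single dose. Measured by: Fluo4 Ca2+ flux fluorescence. Also added: DAMGO in two steps, submaximal then maximal. Read-out: B score from integrated Fluo4 fluorescence ratio.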
TRPC4 PAM – TRPC4 (mouse) allosteric potentiation; Q9QUQ5; HEK293 TRPC4beta/mu-opioid, DAMGO EC20, Fluo-4 Ca2+ flux; hits give high values; B-score at 10 µM; 0.42% of 310,000 active; AID 2227;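 active means B-score of calcium response area above 5 SD of library B-scores, with initial fluorescence ratio within 5 SD of library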
TRPC4 sel inh 2 – second check of whether TRPC6 inhibitors also affect mouse TRPC4; inhibition, % at 10 µM; shares compounds with TRPC6 inhibitor; 42% of 920 active; HEK293 TRPC4/MOR, membrane potential dye fluorescence; channel activated by saturating DAMGO dose;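 active means compounds whose fluorescence signal differed from control wells by over 3 SD, either direction, in both duplicate plates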
TRPC4 spec – mouse TRPC4 off-target activity of TRPC6 inhibitors | shares compounds with TRPC6 inhibitor | HEK293 TRPC4/mu-opioid, membrane potential fluorescence | activity change, negative = inhibition, % at 10 µM | 61% of 920 active | AID 2777;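 active means rise or fall in signal beyond 3 SD of buffer-only wells in both replicate plates, either sign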;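 further: integrated kinetic ratio of fluorescence range over baseline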
HEK293 MPD ctr 2-1 – second counter-screen for TRPC6 inhibitors: parental HEK293 cells. AID 2779. signal change vs control, % at 10 µM. 31% of 920 active. shares compounds with TRPC6 inhibitor. parental HEK293 membrane potential dye fluorescence; maximal acetylcholine challenge after compound addition;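 active means membrane potential signal moving either way by over 3 SD of the maximum-effect control, in both duplicate plates, meaning non-specific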
HEK293 MPD ctr-1 – checks TRPC6 inhibitor effects in parental HEK293 cells | shares compounds with TRPC6 inhibitor | parental HEK293 membrane potential dye fluorescence | membrane potential signal change, % at 10 µM | 60% of 920 active;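 active means membrane potential signal shifting up or down by more than 3 SD of buffer-only wells, on both duplicate plates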
HEK293 MPD ctr-2 – parental HEK293 nonspecific activity of TRPC6 modulators; 51% of 2,400 active; shares compounds with TRPC6 inhibitor; membrane potential dye fluorescence; membrane potential signal change, % at 10 µM; AID 488924;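 active means membrane potential signal moves up or down beyond 5 SD from buffer-only wells, on both duplicate plates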
HEK293 MPD ctr 2-2 – parental HEK293 nonspecific activity of TRPC6 modulators, second screen; 14% of 2,400 active; membrane potential dye fluorescence; after compound, maximal acetylcholine stimulation; shares compounds with TRPC6 inhibitor; inhibition, % at 10 µM; AID 488926;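 active means membrane potential signal drops by more than 5 SD from the mean control signal, in both duplicate plates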
TRPC4 ctr mod – mouse TRPC4 off-target activity of TRPC6 modulators; shares compounds with TRPC6 inhibitor; HEK293 TRPC4/mu-opioid, membrane potential fluorescence; percent change from control (negative = decrease, positive = increase), % at 10 µM; 69% of 2,400 active;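 active means membrane potential signal moved up or down beyond 5 SD of buffer control wells, in both duplicate plates, actives on both sides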
TRPC4 ctr inh 2 – second check of whether TRPC6 modulators also affect mouse TRPC4; inhibition, % at 10 µM; HEK293 TRPC4/mu-opioid, membrane potential dye fluorescence; stimulated with maximal-effect DAMGO; AID 488928; 55% of 2,400 active; shares compounds with TRPC6 inhibitor;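 active means drop in membrane potential signal beyond 5 SD of the control wells in both duplicate plates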;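 further: TRPC4 counter screen for TRPC6 hits run under conditions tuned for TRPC6 not TRPC4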
TRPC6 block conf – confirmation of mouse TRPC6 inhibitors. shares compounds with TRPC6 inhibitor. HEK293-TRPC6, membrane potential dye, ACh-evoked depolarization. inhibition, % at 10 µM. 43% of 3,300 active;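 active means fluorescence ratio falls more than 5 SD below the full-stimulation control mean, in both duplicate runs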;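 further: integrated fluorescence ratio of peak minus minimum over baseline after agonist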
TRPC6 act confirm – confirmation of mouse TRPC6 activators; activation, % at 10 µM; 11% of 2,800 active; shares compounds with TRPC6 inhibitor; HEK293-TRPC6 membrane potential dye fluorescence, FDSS;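 active means ratio signal rise beyond 5 SD above unstimulated control wells' mean, seen in both duplicate runs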
Of the large screens only hits and unclear results are named; the others gave an inactive call (follow-up assays come after a bar, where shown). Hits are enriched below; roughly 2.3% of the tested compounds scored in any of these assays.

C=CCOc1c(CNC2CCCC2)cc(Cl)cc1OC	TRPC6 inhibitor -5.4, TRPC4 inh -6 | HEK293 MPD ctr-2 431% | HEK293 MPD ctr 2-2 151% | TRPC4 ctr mod 99% | TRPC4 ctr inh 2 90% | TRPC6 block conf 95%
COc1ccc(OC)c2sc(N(CCN(C)C)C(=O)c3cc(Cl)sc3Cl)nc12	TRPC4 agonist 102, TRPC6 inhibitor -5.5 | HEK293 MPD ctr-2 inactive | HEK293 MPD ctr 2-2 inactive | TRPC4 ctr mod -42% | TRPC4 ctr inh 2 80% | TRPC6 block conf inactive | TRPC6 act confirm inactive
N#CCC(=O)N/N=C/c1cc([N+](=O)[O-])ccc1N1CCOCC1	none
CCOC(=O)c1cc(C)[nH]c1C	none
CCc1nc(SCc2ccccc2C)n[nH]1	none
COc1ccc(Cl)cc1C(=O)OCC(=O)NCCNC(=O)COC(=O)c1cc(Cl)ccc1OC	none
Cc1cc(N2CCN(c3ccc(F)cc3)CC2)nc2cc(O)ccc12	TRPC6 inhibitor -6.3 | HEK293 MPD ctr-2 -60% | HEK293 MPD ctr 2-2 inactive | TRPC4 ctr mod -11% | TRPC4 ctr inh 2 36% | TRPC6 block conf inactive | TRPC6 act confirm inactive
COc1ccc(CCNC2CCc3ccccc3C2)cc1 (centres undefined)	none
CC(C)N1CC2=C(OC(N)=C(C#N)C2c2cccnc2)/C(=C/c2cccnc2)C1 (centres undefined)	TRPC6 inhibitor -5 | HEK293 MPD ctr-2 91% | HEK293 MPD ctr 2-2 inactive | TRPC4 ctr mod inactive | TRPC4 ctr inh 2 inactive | TRPC6 block conf inactive | TRPC6 act confirm inactive
COc1cc2c(cc1O)CC[n+]1cc3c(OC)c(OC)ccc3cc1-2	TRPC6 inhibitor -7.4 | TRPC4 sel inh 2 inactive | TRPC4 spec -9.5% | HEK293 MPD ctr 2-1 -66% | HEK293 MPD ctr-1 inactive | TRPC6 block conf inactive | TRPC6 act confirm inactive
Oc1cccc2ccc(Nc3ccccn3)nc12	TRPC6 inhibitor -9.1 | TRPC4 sel inh 2 inactive | TRPC4 spec -15% | HEK293 MPD ctr 2-1 inactive | HEK293 MPD ctr-1 -180% | TRPC6 block conf inactive | TRPC6 act confirm inactive
CC(=O)c1cnc(Nc2nc(C)c3ccccc3n2)nc1C	none
COc1ccc(Cl)cc1NC(=O)NCC1CCN(Cc2cc(C)ccc2C)CC1	none
CCN(CC)C(=O)CSc1nc2c(sc(=S)n2Cc2ccco2)c(=O)n1-c1ccccc1	none
CCOC(=O)c1nc(NCc2ccccc2)c2ccccc2n1	none
CCOc1ccccc1C1c2[nH]c3ccccc3c2C[C@H]2C(=O)N(C3CC3)CC(=O)N12 (some centres undefined)	none
CN(C)C(CNC(=O)c1cc(S(=O)(=O)N(C)c2ccccc2)ccc1Cl)c1ccccc1 (centres undefined)	none
CN1Cc2sc(NC(=S)NC(=O)c3ccccc3)c(C#N)c2CC1(C)C	TRPC6 inhibitor -5.2, TRPC6 activator 21 | HEK293 MPD ctr-2 168% | HEK293 MPD ctr 2-2 inactive | TRPC4 ctr mod 24% | TRPC4 ctr inh 2 inactive | TRPC6 block conf inactive | TRPC6 act confirm 40%
CN1CCN(c2ncnc3c2[nH]c2ccc(F)cc23)CC1	none
COc1cnc(-c2ccccn2)nc1N(C)C	TRPC6 inhibitor -5.2 | HEK293 MPD ctr-2 -76% | HEK293 MPD ctr 2-2 inactive | TRPC4 ctr mod -16% | TRPC4 ctr inh 2 inactive | TRPC6 block conf inactive | TRPC6 act confirm inactive
C/C(=N\NC(=O)c1cccc(O)c1)c1ccc(NC(=O)Cc2ccccc2)cc1	none
CC1CCN(c2nc3ccc(C(=O)N4CCN(Cc5ccccc5)CC4)cc3s2)CC1	none
CC1Cc2ccccc2N1C(=O)c1ccc(N2CCCCC2)c([N+](=O)[O-])c1 (centres undefined)	TRPC6 inhibitor -5.81 | HEK293 MPD ctr-2 inactive | HEK293 MPD ctr 2-2 inactive | TRPC4 ctr mod inactive | TRPC4 ctr inh 2 inactive | TRPC6 block conf inactive | TRPC6 act confirm inactive
CC(=O)Nc1ccc(Nc2cc(C)nc3ccccc23)cc1	none
N=c1n(CC(=O)c2cccs2)c2ccccc2n1Cc1ccccc1	TRPC6 inhibitor -9.7 | TRPC4 sel inh 2 33% | TRPC4 spec inactive | HEK293 MPD ctr 2-1 inactive | HEK293 MPD ctr-1 2.0% | TRPC6 block conf 65% | TRPC6 act confirm inactive
Cc1ccc(S(=O)(=O)/N=C(\CCl)N2CCOCC2)cc1	none
Nc1ccc(C(=O)OCc2nc3ccccc3s2)cc1	TRPC6 inhibitor -7.85 | TRPC4 sel inh 2 inactive | TRPC4 spec inactive | HEK293 MPD ctr 2-1 inactive | HEK293 MPD ctr-1 inactive | TRPC6 block conf inactive | TRPC6 act confirm inactive
CN1CCN(CC#CCC(O)(c2ccccc2)C2CCCC2)CC1 (centres undefined)	none
Cc1cc(C)c(S(=O)(=O)N2CCN(C(=O)c3cccs3)CC2)c(C)c1	none
Cc1cc(Nc2ccc([N+](=O)[O-])cc2)c2ccccc2n1	none
Clc1ccc(SCCCCN2CCOCC2)cc1	none
O=C(c1cccn2c(=O)c3cc4ccccc4cc3nc12)N1CCN(c2ccccc2)CC1	none
COc1ccc(C(CCN2CCCCC2)c2c(OC)cc(OC)c3c(-c4ccccc4)cc(=O)oc23)cc1 (centres undefined)	none
Cc1c(OCC(=O)NCCCN2CCCC2=O)ccc2c3c(c(=O)oc12)CCC3	TRPC6 inhibitor -6.1 | HEK293 MPD ctr-2 -105% | HEK293 MPD ctr 2-2 inactive | TRPC4 ctr mod -19% | TRPC4 ctr inh 2 inactive | TRPC6 block conf inactive | TRPC6 act confirm inactive
